Measured values from PMC9424334 (Biomolecules & Therapeutics, 2022).

Key:
Assay type in all cases: cell-based, human
[1] = test system: acetylation of histone H3, H4 and tubulin in MM.1S cells; test: Immunoblotting of acetylated proteins; conditions: 30-1000 nM, 6 h
In short: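 Histones were extracted afterwards, and acetylation of histone H3, H4 and tubulin was assessed by immunoblotting with chemiluminescence detection.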

[2] = test system: cyclin D1 and CDK4 in MM.1S and RPMI8226 cells; test: Immunoblotting for CDK4 and cyclin D1; conditions: MM.1S cells, higher concentration ranges, 24 h
In short: (§1)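 Total lysates were made in RIPA buffer with protease/phosphatase inhibitors, quantified by BCA and immunoblotted, with chemiluminescence detection and GAPDH normalisation. Data are mean ± SEM; one-way ANOVA vs control.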

[3] = test system: DACT family in MM.1S cells; test: Immunoblotting of DACT family expression; conditions: 24 h
In short: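 Total lysates were prepared in RIPA buffer with protease/phosphatase inhibitors and immunoblotted for DACT1, DACT2 and DACT3, normalised to GAPDH with chemiluminescence detection. Data are mean ± SEM.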

[4] = test system: cleaved caspase-3 in MM.1S and RPMI8226 cells; test: Immunoblotting for cleaved caspase-3; conditions: 1000 nM
In short: as §1

O=C(CCCCCCC(=O)Nc1ccccc1)NO [SAHA, Suberoylanilide hydroxamic acid]
acetylation intensity of histone H3 and H4 [1]: increased | acetylation of tubulin [1]: increased | expression level of CDK4 and Cyclin D1 [2]: reduced | protein expression of DACT3 ([3]; 3000 nM): significantly enhanced | protein expression of DACT1 and DACT2 [3]: not altered | cleaved caspase-3 [4]: only marginally increased
